# Assay results of several laboratories.
# Each line is one published result; the experiments were not run side by side.
# Target: Ephrin type-A receptor 8 (EPHA8, Homo sapiens, UniProt P29322)
# Residues used in one study (P29322 28-1005): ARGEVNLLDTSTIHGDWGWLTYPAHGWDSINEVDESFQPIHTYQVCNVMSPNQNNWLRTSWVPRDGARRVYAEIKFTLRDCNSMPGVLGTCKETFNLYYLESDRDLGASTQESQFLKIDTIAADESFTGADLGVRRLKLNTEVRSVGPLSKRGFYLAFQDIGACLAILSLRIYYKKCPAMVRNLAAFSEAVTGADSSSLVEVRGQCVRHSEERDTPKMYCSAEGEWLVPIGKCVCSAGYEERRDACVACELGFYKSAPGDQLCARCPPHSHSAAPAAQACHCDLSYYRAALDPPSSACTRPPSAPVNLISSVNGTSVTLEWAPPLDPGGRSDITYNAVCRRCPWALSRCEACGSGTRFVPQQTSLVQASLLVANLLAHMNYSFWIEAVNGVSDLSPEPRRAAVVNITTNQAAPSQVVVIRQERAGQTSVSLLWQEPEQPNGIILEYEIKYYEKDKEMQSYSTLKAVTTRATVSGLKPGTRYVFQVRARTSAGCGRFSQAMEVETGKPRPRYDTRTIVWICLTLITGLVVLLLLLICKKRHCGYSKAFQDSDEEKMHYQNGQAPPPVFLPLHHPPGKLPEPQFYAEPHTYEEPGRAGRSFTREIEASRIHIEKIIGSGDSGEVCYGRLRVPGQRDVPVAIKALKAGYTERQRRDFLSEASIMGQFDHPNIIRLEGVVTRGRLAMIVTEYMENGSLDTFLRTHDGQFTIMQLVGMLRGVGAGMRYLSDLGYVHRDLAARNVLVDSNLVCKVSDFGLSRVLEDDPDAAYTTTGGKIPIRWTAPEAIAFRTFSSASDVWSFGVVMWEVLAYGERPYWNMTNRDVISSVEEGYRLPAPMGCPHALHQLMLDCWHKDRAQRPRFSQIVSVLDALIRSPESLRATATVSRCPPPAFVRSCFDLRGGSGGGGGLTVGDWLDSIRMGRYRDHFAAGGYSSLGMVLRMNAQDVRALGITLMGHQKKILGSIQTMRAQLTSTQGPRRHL
SMILES,test,conditions,quantity,result
COc1cc(Cl)c(C(=O)N[C@@H](CN[C@H]2CC[C@@H](N)CC2)Cc2ccc(C#N)cc2)cc1-c1ccc(CN[C@H](C)c2ccc(C)cc2)o1,"enzyme activity, inhibitor",1 µM,remaining activity,107%
Cn1cncc1[C@](O)(COc1ccc(C#N)cc1-c1ccc(OC(F)(F)F)cc1)c1ccc(C#N)cc1,"cell-free assay, competition with immobilised ligand",1 µM,remaining binding,72%
Cn1cc(-c2cccc(N3CCc4c(sc5c4CC(C)(C)C5)C3=O)c2CO)cc(Nc2ccncn2)c1=O,"enzyme activity, inhibitor",1 µM,inhibition,1%
CC(C)(C)c1cc(C=C(C#N)C#N)cc(Br)c1O,"enzyme activity, inhibitor",0.5 µM,remaining activity,100%
COc1cc(Nc2ncc(F)c(Nc3ccc4c(n3)NC(=O)C(C)(C)O4)n2)cc(OC)c1OC,"binding, competition with immobilised ligand",10 µM,inhibition,58%
Nc1ncc(-c2nc(N3CCOCC3)nc(N3CCOCC3)n2)c(C(F)F)n1,"cell-free assay, competition with immobilised ligand",10 µM,remaining binding,100%
Cn1cc(-c2cc(F)cc(N3CCn4c(cc5c4CCCC5)C3=O)c2CO)cc(Nc2ccc(N3CCN(C4COC4)CC3)cn2)c1=O,"enzyme activity, inhibitor",0.1 µM,inhibition,8%
O=c1[nH]c2ccccc2n1C1CCN(Cc2ccc(-c3[nH]c4cc5ncnc5cc4nc3-c3ccccc3)cc2)CC1,cell-free assay,0.5 µM,remaining signal,106%
Cc1nn(C)cc1-c1nc2c(N3CCN(Cc4ccc(Cl)cc4)CC3)c(Cl)cnc2[nH]1,"binding, competition with immobilised ligand",1 µM,remaining binding,100%
COc1ncccc1-c1cnn2ccc(N3CCN(C(=O)OC(C)C)CC3)nc12,"binding, competition with immobilised ligand",1 µM,remaining binding,100%
N#CC1(c2ccccn2)CCN(Cc2cc(C(=O)O)c(=O)n3ccccc23)CC1,"cell-free assay, competition with immobilised ligand",1 µM,remaining binding,100%
